Compound activity deposited in PubChem BioAssay by several laboratories.
ZTA DNA inh: ZTA (EBV) inhibition in EBNA-1 counter-screen. inhibition, % at 11 µM. AID 2234. 320,000 compounds, 0.15% hits. ZTA-DNA binding, fluorescence polarization; in the data active means inhibition above about 33%
Target sequence (P03206 whole entry, looked up): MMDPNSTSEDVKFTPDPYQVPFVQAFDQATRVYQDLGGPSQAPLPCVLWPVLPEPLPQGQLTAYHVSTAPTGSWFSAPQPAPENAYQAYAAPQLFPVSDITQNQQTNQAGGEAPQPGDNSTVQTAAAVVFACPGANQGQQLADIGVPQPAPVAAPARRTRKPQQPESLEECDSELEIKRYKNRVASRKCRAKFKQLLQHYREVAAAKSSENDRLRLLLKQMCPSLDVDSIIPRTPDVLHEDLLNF
FGF22 binding: binders of human FGF22 protein, primary screen, FGF22 synaptogenesis inhibitor project, biophysical, thermal shift, single point; Fibroblast growth factor 22 (Homo sapiens), Q9HCT0; 340,000 compounds, 1.5% hits; recombinant FGF22 thermal shift, SYPRO orange fluorescence; percent of sucrose octasulfate shift, DMSO zero; activity (Tm shift, normalised), % at 9.99 µM; AID 651658, 2012;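 active means mean Tm shift, scaled 0 neutral to 100 positive control, at about 1.3% or above, every replicate too, limit read from the data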
Target sequence (Q9HCT0 whole entry, looked up): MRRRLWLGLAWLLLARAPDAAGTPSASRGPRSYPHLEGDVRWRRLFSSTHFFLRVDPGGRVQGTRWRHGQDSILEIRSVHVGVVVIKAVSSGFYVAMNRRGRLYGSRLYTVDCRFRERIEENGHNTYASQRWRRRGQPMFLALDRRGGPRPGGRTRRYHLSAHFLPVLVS
NS3 helicase inh: inhibitors of HCV NS3 helicase, primary screen, biochemical, Cy5 molecular beacon fluorescence; inhibition, % at 10.9 µM; NS3 helicase DNA unwinding; 290,000 compounds, 0.56% hits;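 active means inhibition above the mean of all tested compounds plus 3 SD, set per campaign, cut at about 35% in these data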;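 further: 0% = DMSO wells and 100% = thioflavine S control wells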
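test system = hepatitis C virus NS3 helicase domain fragment enzyme | reagent = annealed dual-labelled DNA beacon duplex, ATP-started | times = 1 h at 25 °C | detection = Cy5 fluorescence, 0 and 60 min reads | read-out basis = percent inhibition from t60/t0 fluorescence ratio | control set = DMSO and thioflavine S | replication = one well per compound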
GRIN3A LBD mod: binders of NR3A ligand-binding domain, primary screen, biophysical, differential scanning fluorimetry, uHTS | NR3A LBD differential scanning fluorimetry, Tm shift; 0% = protein alone, 100% = glycine-bound protein | Glutamate receptor ionotropic, NMDA 3A (GRIN3A) ligand-binding domain | Tm shift relative to glycine control, % at 25 µM | 340,000 compounds, 2.5% hits;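 active means melting temperature shift of at least 10% of the positive control shift, at one fixed dose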
EBNA-1 inhibitor: EBNA-1 DNA-binding inhibitors, primary screen, biochemical, fluorescence polarization; inhibition, % at 14.8 µM; 300,000 compounds, 0.34% hits; AID 1950, 2009; in the data active means inhibition above about 28%
FID counter: compounds displacing fluorescent DNA intercalator, primary screen, artefact control for HCV NS3 helicase inhibitor project, biochemical, FID fluorescence. DNA fluorescent intercalator displacement. inhibition, % at 7.9 µM. 290,000 compounds, 0.17% hits; in the data active means inhibition above about 37%;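 further: 0% = vehicle and 100% = reference compound; higher means more ethidium bromide displaced from hairpin DNA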
EBNA-1 confirm: EBNA-1 DNA-binding inhibitors, retest, confirmation, biochemical, fluorescence polarization, triplicate. Recombinant EBNA-1 DBD, Cy5-DNA fluorescence polarization. inhibition, % at 14.8 µM. shares compounds with EBNA-1 inhibitor. 830 compounds, 35% hits;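 active means mean inhibition across replicates above a set limit taken from the earlier primary screen, cut at about 28% in these data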;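 further: plate controls were EBNA-1 protein with DMSO for no effect and wells lacking EBNA-1 for full effect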
ZTA counter trip: EBV Zta DNA binding inhibitors, counter-screen for EBNA-1 inhibitor project, biochemical, fluorescence polarization, triplicate; shares compounds with EBNA-1 inhibitor; Zta-ZRE DNA binding, Cy5 fluorescence polarization; inhibition, % at 11.1 µM; 830 tested, under 10 active; AID 2328, 2010;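 active means mean inhibition over triplicates above a set limit taken from the primary EBNA-1 screen, cut at about 37% in these data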;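 further: purified full length Zta protein with Cy5 labeled ZRE DNA probe; 0% = Zta with DMSO and 100% = wells lacking Zta protein; inhibitors lower polarization by freeing the labeled DNA probe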
* marks the source's active call; other numbers are inactive results; nt = no result given. Only some compounds are listed: those with a hit (about 3.6% of all), similar ones and a draw of the others.

SMILES	ZTA DNA inh	FGF22 binding	NS3 helicase inh	GRIN3A LBD mod	EBNA-1 inhibitor	FID counter	EBNA-1 confirm	ZTA counter trip
O=C(O)c1cc(NC(=O)c2ccc(Cl)c([N+](=O)[O-])c2)cc(C(=O)O)c1	14	0	3	0	11	3	nt	nt
Cn1cc(/C=C/C(=O)c2ccccc2)c2ccccc21	-5	0	-10	1	-7	-15	nt	nt
Cc1ccc(S(=O)(=O)N(C(=N)N)c2nc(N(C)C)nc(N(C)C)n2)cc1	6	0	-2	nt	31*	-38	5	5
CCC(=O)Nc1ccc2c(c1)C(=O)N(C)[C@@H]1CC[C@H](CC(=O)NC3Cc4ccccc4C3)O[C@@H]1CO2	nt	0	nt	nt	nt	nt	nt	nt
COc1ccc2[nH]c3nc(SCc4nnc(-c5ccc(C)cc5)o4)nnc3c2c1	3	nt	2	-1	55*	0	40*	6
CNC[C@@H]1Oc2ccc(NC(=O)Nc3c(C)noc3C)cc2C(=O)N([C@@H](C)CO)C[C@H]1C	nt	0	nt	nt	nt	nt	nt	nt
C[C@@H]1CCCCO[C@H](CN(C)C(=O)C2CCCCC2)[C@@H](C)CN([C@@H](C)CO)C(=O)c2cc(NC(=O)CCC(F)(F)F)ccc2O1	nt	-1	nt	nt	nt	nt	nt	nt
COc1ccc(C(=O)CSc2cc(C)nc(SCC(=O)c3ccc(C)cc3)n2)cc1	-10	nt	5	0	2	-1	nt	nt
N#Cc1ccc(NC(=O)CSc2nc3[nH]c(=O)cc(O)c3s2)cc1	-21	0	nt	-2	nt	nt	nt	nt
COc1ccc(NC(=O)CCC(=O)c2cccs2)cc1S(=O)(=O)Nc1ccc(Cl)cc1	16	0	-11	-3	34*	-20	17	0
COc1ccc2cc(/C=N/NC(=O)c3ccc(CN(c4ccc(C)c(C)c4)S(C)(=O)=O)cc3)c(Cl)nc2c1	-3	nt	-1	-3	53*	-10	24	14
CCCCN(CC)CCNC(=O)CN1C(=O)COc2ccc(S(=O)(=O)N3CCCC3)cc21	2	nt	1	-3	77*	5	-2	-2
COc1ccc(-n2c(SCC(=O)NCCCN3CCCC3=O)nnc2C(C)N2CCCCC2)cc1 (configuration not stated)	-3	0	-6	5	41*	-6	2	0
CCOc1ccc(NC(=O)c2cc3cc4ccc(OC)cc4nc3o2)cc1	3	nt	6	13*	29*	1	45*	5
COc1ccc2c3c([nH]c2c1)[C@H](CO)N(C(=O)Nc1ccc(F)cc1)CC31CN(CC2CCOCC2)C1	nt	0	nt	nt	nt	nt	nt	nt
N#C/C(=C(/O)COC(=O)CSc1ccc2ccccc2c1)c1nc2ccccc2[nH]1	9	nt	6	20*	39*	-8	9	10
O=C(CNC(=O)c1ccc(-c2ccccc2)cc1)OCc1c(F)cccc1Cl	-17	0	-6	-5	44*	0	76*	-12
Cc1ccc(C)c(N(CC(=O)Nc2ccc(-c3nc4ccc(C)cc4s3)cc2)S(C)(=O)=O)c1	9	0	-3	23*	36*	-4	3	-10
CN(C)S(=O)(=O)c1ccc(C(=O)OCc2ccc(C#N)cc2)cc1	-22	nt	-2	2	-5	-3	nt	nt
CCCNC(=O)C[C@@H]1C[C@@H]2c3cc(NS(=O)(=O)c4cccc(OC)c4)ccc3O[C@@H]2[C@H](CO)O1	nt	0	nt	nt	nt	nt	nt	nt
